Measurements from different studies.
Compare with care: the assays were run in different laboratories.
Target: Myotonin-protein kinase (DMPK, Homo sapiens, UniProt Q09013)

Compound | effect on | action | technique | tested at | endpoint | result
O=C(O)[C@H]1[C@H](Cn2nnc3ccccc3c2=O)CC[C@@H]1C(=O)c1ccc(OCCC2CCOCC2)cc1 | cell-free assay | – | competition with immobilised ligand | 1 µM | remaining binding | 83%
Cn1c2c(Cl)c(Cl)ccc2c2cc[nH]c(=O)c21 | thermal stability | – | DSF | 10 µM | ΔTm | 0 °C
O=C(Nc1cnn(-c2csc(C(=O)NC3COC3)c2)c1)Nc1c(F)cccc1Cl | enzyme activity | inhibitor | – | 5 µM | remaining activity | 110%
CCN(CC)CCNC(=O)c1c(C)[nH]c(/C=C2\C(=O)Nc3ccc(F)cc32)c1C | enzyme activity | inhibitor | – | 10 µM | inhibition | -5%
Cn1c2c(c3ccc(Cl)c(Cl)c31)C(C#N)C1(CCN(C(=O)OC(C)(C)C)CC1)NC2=O (racemic) | thermal stability | – | DSF | 10 µM | ΔTm | -0.5 °C
COc1cc(Cl)c(C(=O)N[C@@H](CN[C@H]2CC[C@@H](N)CC2)Cc2ccc(C#N)cc2)cc1-c1ccc(CN[C@H](C)c2ccc(C)cc2)o1 | enzyme activity | inhibitor | – | 1 µM | remaining activity | 100%
Cn1c2c(c3ccc(Cl)c(Cl)c31)C(C#N)C1(CCOCC1)NC2=O (stereo not shown) | thermal stability | – | DSF | 10 µM | ΔTm | 0 °C
C=CC(=O)Nc1cc(Nc2nccc(Nc3cc(Cl)c(F)cc3C(C)(C)O)n2)c(OC)cc1N1CC[C@@H](N(C)C)C1 | enzyme activity | inhibitor | – | 1 µM | inhibition | 11%
Cc1nc(C2CCN(C(=O)c3ccc(OC(F)(F)F)cc3N)CC2)c2ncc(N3CCN(C)CC3)cc2n1 | cell-free assay | – | competition with immobilised ligand | 1 µM | remaining binding | 100%
Cn1c2c(c3ccc(Cl)c(Cl)c31)C(C#N)C1(CCCC1)NC2=O (stereo not shown) | thermal stability | – | DSF | 10 µM | ΔTm | -0.2 °C
Cc1ccc(Nc2nccc(N(C)c3ccc4c(C)n(C)nc4c3)n2)cc1S(N)(=O)=O | enzyme activity | inhibitor | – | 0.3 µM | inhibition | -15%
COc1cc2c(Nc3ccc(Br)cc3F)ncnc2cc1OCC1CCN(C)CC1 | cell-free assay | – | – | 0.5 µM | remaining signal | 94.6%
CN(C)C(=O)Cn1cc(-c2nc([C@@](C)(c3ccc(-c4cnc(N)nc4)cc3)C3CC3)no2)cn1 | cell-free assay | – | competition with immobilised ligand | 1 µM | remaining binding | 100%
CCCS(=O)(=O)Nc1ccc(F)c(C(=O)c2c[nH]c3ncc(-c4ccc(Cl)cc4)cc23)c1F | enzyme activity | inhibitor | – | 1 µM | inhibition | < 10%
CC(C)(C)c1nc2c(s1)c1nc(N)ncc1c1ccc(NS(=O)(=O)c3c(F)cccc3F)c(F)c12 | enzyme activity | inhibitor | radiometric | 1 µM | remaining activity | 95%
Cc1ccc(NC(=O)c2ccc(C)c(C(F)(F)F)c2)cc1C#Cc1nn(C2CCC(O)CC2)c2ncnc(N)c12 (stereo not shown) | cell-free assay | – | – | 10 µM | remaining signal | 91%
Nc1ncnc2occ(-c3ccc(NC(=O)Nc4cc(C(F)(F)F)ccc4F)cc3)c12 | cell-free assay | inhibitor | – | 20 µM | remaining signal | 73%
O=C1Nc2ccc(Cl)cc2C1=Cc1cc(Cl)c(O)c(Cl)c1 | cell-free assay | – | – | 0.5 µM | remaining signal | 112%
C[C@H](c1ccnc(Nc2nc3ccc(-c4cc(N(C)C)ncn4)cc3[nH]2)c1)N1CCN(C(=O)CC(F)(F)F)CC1 | cell-free assay | – | competition with immobilised ligand | 0.1 µM | remaining binding | 100%
CNC(=O)c1cc(Oc2ccc(NC(=O)Nc3ccc(Cl)c(C(F)(F)F)c3)cc2)ccn1 | enzyme activity | inhibitor | – | 10 µM | inhibition | -16%
CC(C)CC(=O)N1CCc2nc(-c3ccc(Br)cc3)nc(N(C)Cc3ccccc3)c2C1 | cell-free assay | – | competition with immobilised ligand | 0.1 µM | remaining binding | 87%
Cn1c2c(c3ccc(Cl)c(Cl)c31)C(C#N)C1(CCNCC1)NC2=O (racemic) | thermal stability | – | DSF | 10 µM | ΔTm | -0.3 °C
O=C(O)c1cc(-c2ccc(C3CCNCC3)cc2)c2ccc(-c3ccc(C(F)(F)F)cc3)cc2c1 | cell-free assay | – | competition with immobilised ligand | 1 µM | remaining binding | 100%
Cc1sc(C(=O)NC2COC2)cc1-n1cc(NC(=O)Nc2c(F)cccc2Cl)cn1 | enzyme activity | inhibitor | – | 10 µM | remaining activity | 95.2%
O=C(NCc1ncc(C(F)(F)F)cc1Cl)c1ccc2c(c1)C1(CCS(=O)(=O)CC1)[C@@H](C1CC1)N2S(=O)(=O)c1ccc(F)cc1 | cell-free assay | – | competition with immobilised ligand | 1 µM | remaining binding | 86%
Cn1c2c(Cl)c(Cl)ccc2c2cn[nH]c(=O)c21 | thermal stability | – | DSF | 10 µM | ΔTm | 0.4 °C
COc1ccc2cc(OCC3(C(=O)O)CN(C(=O)c4ccc(F)cc4)C3)ccc2c1 | cell-free assay | – | competition with immobilised ligand | 1 µM | remaining binding | 76%
CC(C)(O)[C@H]1CC[C@H](Nc2ccc3ncc(-c4cccc(C(F)(F)F)c4)n3n2)CC1 | enzyme activity | inhibitor | – | 1 µM | remaining activity | 97.5%
